The values below come from ChEMBL document CHEMBL6134787, “Fexinidazole optimization: enhancing anti-leishmanial profile, metabolic stability and hERG safety” (RSC Med Chem, 2024).

In general, IC50 refers to the concentration that inhibits the measured activity by half. The IC25 is the point of the concentration-response curve where the effect stands at 25%. Higher therefore signals a need for much substance.

A short description of series [1]: Hepatotoxicity against mouse TAMH cells assessed as cell viability at 7.8 to 125 uM incubated for 24 to 48 hrs by MTT assay. It counts as toxicity, cell-based. The settings on record: dose lower 7.8 µM, time lower 24 hrs, dose upper 125 µM, time upper 48 hrs, read-out: Activity. In short, it runs like this:
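TAMH mouse liver cells in FCS-free DMEM/F12 with 5% PANEXIN NTA, 10 mM nicotinamide and gentamicin. Seeded at 20 000/well and attached 24 h at 37 °C, 5% CO2. DMSO-diluted compounds were applied for 24 or 48 h. MTT was added for 4 h, formazan dissolved in DMSO and A570 read. Viability was background-corrected and expressed relative to DMSO controls; mean ± SD, ≥3 experiments.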

Series [2] concerns Leishmania donovani. Put plainly: Antileishmanial activity against wild type Leishmania donovani HU3 promastigotes […] assessed as inhibition of parasite growth incubated for 72 hrs by automatic microtiter plate reader analysis. It counts as functional, organism-based.
The target in series [3] is T1, Voltage-gated inwardly rectifying potassium channel KCNH2 (Homo sapiens, UniProt Q12809). Put plainly: Inhibition of human ERG stably overexpressed in HEK293 cells incubated for 30 mins by FLIPR assay. It counts as toxicity, cell-based. To be noted: human, hek293, 0.5 h; time 30 min.
T1 sequence (Q12809 whole entry): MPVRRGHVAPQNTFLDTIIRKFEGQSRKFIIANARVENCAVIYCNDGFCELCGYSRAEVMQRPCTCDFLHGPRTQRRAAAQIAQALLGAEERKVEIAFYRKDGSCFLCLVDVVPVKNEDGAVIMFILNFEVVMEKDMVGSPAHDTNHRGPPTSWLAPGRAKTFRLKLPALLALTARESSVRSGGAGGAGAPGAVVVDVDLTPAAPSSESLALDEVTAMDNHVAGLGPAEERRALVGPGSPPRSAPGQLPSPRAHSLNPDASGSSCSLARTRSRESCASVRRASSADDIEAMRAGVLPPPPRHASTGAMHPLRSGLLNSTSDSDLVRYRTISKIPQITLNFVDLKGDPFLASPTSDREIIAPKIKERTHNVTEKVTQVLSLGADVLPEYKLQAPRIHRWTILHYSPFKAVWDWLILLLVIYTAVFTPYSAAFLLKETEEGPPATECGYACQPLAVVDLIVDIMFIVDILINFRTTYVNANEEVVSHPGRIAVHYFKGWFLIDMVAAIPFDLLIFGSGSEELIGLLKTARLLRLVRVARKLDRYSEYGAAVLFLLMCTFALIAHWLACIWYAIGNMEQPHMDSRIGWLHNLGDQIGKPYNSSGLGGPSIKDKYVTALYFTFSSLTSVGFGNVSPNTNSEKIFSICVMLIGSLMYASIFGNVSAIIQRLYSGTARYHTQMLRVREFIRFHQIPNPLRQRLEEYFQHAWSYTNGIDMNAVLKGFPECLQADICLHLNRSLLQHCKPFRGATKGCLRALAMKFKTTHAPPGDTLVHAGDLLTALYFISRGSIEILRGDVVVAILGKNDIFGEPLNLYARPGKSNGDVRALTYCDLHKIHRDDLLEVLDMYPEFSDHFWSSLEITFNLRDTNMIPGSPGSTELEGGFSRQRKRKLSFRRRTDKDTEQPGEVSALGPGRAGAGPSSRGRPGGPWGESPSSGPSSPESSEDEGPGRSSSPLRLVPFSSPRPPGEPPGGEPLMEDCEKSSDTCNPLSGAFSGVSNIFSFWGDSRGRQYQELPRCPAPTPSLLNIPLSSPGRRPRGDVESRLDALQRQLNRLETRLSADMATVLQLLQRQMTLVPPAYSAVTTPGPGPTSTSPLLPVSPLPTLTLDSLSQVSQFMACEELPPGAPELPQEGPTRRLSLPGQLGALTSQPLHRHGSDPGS
The subject of series [4] is Leishmania amazonensis. Put plainly: Antileishmanial activity against wild type Leishmania amazonensis LV78 promastigotes […] assessed as inhibition of parasite growth incubated for 72 hrs by automatic microtiter plate reader analysis. It counts as functional, organism-based. In short, it runs like this:
(§1)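 Promastigotes were grown in Schneider's medium (4 mM glutamine, gentamicin, 10% heat-inactivated FBS, pH 6.9, 27 °C). Cells were seeded at 1.5 × 10^5/well and exposed to a concentration series for 72 h at 27 °C.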

Another series has as its system RAW264.7. Put plainly: Cytotoxicity against mouse RAW264.7 cells assessed as inhibition of cell growth incubated for 72 hrs by MTS assay. It counts as functional, cell-based. The settings on record: RAW264.7, 72 h. In short, it runs like this:
(§2)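 Cells in DMEM + 10% heat-inactivated FBS with penicillin/streptomycin at 37 °C, 5% CO2. They were seeded at 1 × 10^4/well and incubated with a concentration series for 72 h at 37 °C. Viability was read by MTS/PMS assay at 490 nm and IC50 derived.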

Series [5] has as its target T1, Voltage-gated inwardly rectifying potassium channel KCNH2. Put plainly: (§3) Inhibition of human ERG stably overexpressed in HEK293 cells assessed as remaining activity at 6 uM incubated for 30 mins by FLIPR assay. It counts as toxicity, cell-based. To be noted: hek293, 0.5 h, 6 µM. In short, it runs like this:
(§4)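 HEK-293 cells stably expressing hERG, seeded at 60 000/well and grown 24 h. Compounds were added in DMSO (final 0.5%) and incubated 30 min in the dark. After 20 s baseline, Tl+ stimulus (3 mM) was added and fluorescence (ex 485/em 535 nm) recorded for 2.5 min.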

The test system of series [6] is Leishmania braziliensis. Put plainly: Antileishmanial activity against wild type Leishmania braziliensis UA847 promastigotes […] assessed as inhibition of parasite growth incubated for 72 hrs by automatic microtiter plate reader analysis. It counts as functional, organism-based. In short, it runs like this: as §1
A short description of series [7]: Cytotoxicity against mouse L929 cells assessed as inhibition of cell growth incubated for 72 hrs by MTS assay. It counts as toxicity, cell-based. The procedure, abridged:
as §2
(Tetrazolium assays rely on reduction of a dye to a coloured formazan, in cell work by metabolically active cells.)

The next series deals with Leishmania major. Put plainly: Antileishmanial activity against wild type Leishmania major FV1 promastigotes […] assessed as inhibition of parasite growth incubated for 72 hrs by automatic microtiter plate reader analysis. It counts as functional, organism-based. The procedure, abridged: as §1
Series [8] can be described thus: Metabolic stability in rat liver S9 fraction assessed as compound remaining at 20 uM measured after 32 mins in presence of NADP and GSH by HPLC analysis. It counts as ADME, subcellular. The settings on record: read-out: Stability. In short, it runs like this: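 Rat liver S9 (final 4 mg/mL) in 50 mM phosphate pH 7.4 with NADPH-regenerating system (0.3 mM NADP+, 5.3 mM glucose-6-phosphate, G6PDH), 10 mM MgCl2 and 5 mM EDTA. Pre-warmed 10 min at 37 °C, then 20 μM compound and 5.5 μM GSH added. Samples taken at 0, 16 and 32 min were quenched in ice-cold acetonitrile. HPLC (254/280 nm) peak area was expressed relative to 0 min.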

The subject of series [9] is Leishmania donovani. Put plainly: Antileishmanial activity against miltefosine resistant Leishmania donovani HU3MILR40 promastigotes […] assessed as inhibition of parasite growth incubated for 72 hrs by automatic microtiter plate reader analysis. It counts as functional, organism-based. The procedure, abridged:
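Promastigote (free parasite) assay: Schneider's Drosophila medium with 4 mM glutamine, 25 μg mL−1 gentamicin, 10% heat-inactivated FBS, pH 6.9, 27 °C. 1.5 × 10^5 promastigotes per well exposed to a concentration series for 72 h at 27 °C.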

Series [10] can be described thus: Metabolic stability in rat liver microsome assessed as compound remaining at 20 uM measured after 32 mins in presence of NADP and GSH by HPLC analysis. It counts as ADME. The settings on record: liver microsomes, read-out: Stability. In short, it runs like this: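 Rat liver microsomes (final 2 mg/mL) in 50 mM phosphate pH 7.4 with 0.3 mM NADP+, 5.3 mM glucose-6-phosphate, G6PDH, 10 mM MgCl2 and 5 mM EDTA. 20 μM compound added at 37 °C. Aliquots at 0, 16 and 32 min were quenched in ice-cold acetonitrile and centrifuged. HPLC peak area at 254/280 nm was expressed relative to 0 min.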
(In general: Liver microsomes are vesicles of endoplasmic reticulum, rich in cytochrome P450 enzymes.)

The next series deals with hERG (KCNH2) (Homo sapiens, UniProt Q12809). Described as §3. It counts as toxicity, cell-based. The settings on record: HEK293 cells stably overexpressing hERG, read-out: Activity. In short, it runs like this:
as §4
A general note: hERG is a cardiac potassium channel; its block is linked to QT prolongation.

The subject of series [11] is Leishmania donovani. Put plainly: Antileishmanial activity against wild type Leishmania donovani HU3 amastigotes infected in mouse peritoneal macrophage assessed as inhibition of parasite growth incubated for 72 hrs by giemsa staining based analysis. It counts as functional, organism-based. In short, it runs like this:
(§5)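 Mouse peritoneal macrophages in DMEM + 10% heat-inactivated FBS, penicillin/streptomycin; 1 × 10^5 cells per well on coverslips, adhered overnight at 37 °C, 5% CO2, non-adherent cells washed off. Infected overnight with late-log promastigotes at parasite:macrophage 40:1. Compound exposure 72 h at 37 °C; Giemsa stain, amastigotes per 100 macrophages counted, IC50 derived; means ± SD of 3–4 independent experiments.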

The subject of series [12] is Leishmania braziliensis. Put plainly: Antileishmanial activity against wild type Leishmania braziliensis UA847 amastigotes infected in mouse peritoneal macrophage assessed as inhibition of parasite growth incubated for 72 hrs by giemsa staining based analysis. It counts as functional, organism-based. The procedure, abridged: (§6)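 Mouse peritoneal macrophages (1 × 10^5/well on coverslips, DMEM + 10% heat-inactivated FBS, penicillin/streptomycin) adhered overnight at 37 °C, 5% CO2. They were infected overnight with late-log promastigotes at a 20:1 parasite:macrophage ratio. Cells were then treated with compound for 72 h at 37 °C and Giemsa-stained. Amastigotes per 100 macrophages were counted to derive IC50; mean ± SD of 3–4 independent experiments.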

The test system of series [13] is Leishmania donovani. Put plainly: Antileishmanial activity against miltefosine resistant Leishmania donovani HU3MILR40 amastigotes infected in mouse peritoneal macrophage assessed as inhibition of parasite growth incubated for 72 hrs by giemsa staining based analysis. It counts as functional, organism-based. The procedure, abridged:
as §5

The nature of series [14]: Hepatotoxicity against human HepG2 cells assessed as cell viability at 125 uM incubated for 48 hrs by MTT assay. It counts as toxicity, cell-based. The settings on record: HepG2 cells, read-out: Activity. The procedure, abridged:
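HEP-G2 cells in RPMI 1640 + 10% heat-inactivated FBS, penicillin/streptomycin. Seeded at 15 000/well and attached 24 h at 37 °C, 5% CO2. Compounds were serially diluted in DMSO, with 24 or 48 h exposure. MTT (2.5 mg/mL solution) was added for 4 h, formazan dissolved in DMSO and A570 read. Viability was background-corrected against DMSO-treated cell controls; mean ± SD, ≥3 experiments.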

A short description of series [15]: Cytotoxicity against mouse peritoneal macrophage assessed as inhibition of cell growth incubated for 72 hrs by giemsa staining based analysis. It counts as toxicity. To be noted: peritoneal macrophages.
For series [16], the system named is Leishmania amazonensis. Put plainly: Antileishmanial activity against wild type Leishmania amazonensis LV78 amastigotes infected in mouse peritoneal macrophage assessed as inhibition of parasite growth incubated for 72 hrs by giemsa staining based analysis. It counts as functional, organism-based. The procedure, abridged: as §6
Series [17] can be described thus: Selectivity ratio of IC50 for cytotoxicity against mouse peritoneal macrophage assessed as inhibition of cell growth to IC50 for antileishmanial activity against miltefosine resistant Leishmania donovani HU3MILR40 amastigotes infected in mouse peritoneal macrophage assessed as inhibition of parasite growth. It counts as toxicity, cell-based. The settings on record: peritoneal macrophages, read-out: Ratio IC50.

Chain of hERG (KCNH2) (Q12809 whole entry): as above

On to `CSc1ccc(NC(=O)c2ncc([N+](=O)[O-])[nH]2)cc1`, for which the viability at up to 125 µM in series [1] amounted to 56%. The IC50 in the series on Leishmania donovani [2] was above 20 µM; with Leishmania amazonensis [4], above 20 µM; in the series with RAW264.7, above 68.7 µM; in the series on Leishmania braziliensis [6] it was above 20 µM; in the series on Leishmania major it was above 20 µM; with Leishmania donovani [9] it was above 13.9 µM. The compound further gave an IC25 in series [3] above 12.5 µM. Besides, the “inhibition (INH)” value in series [5] is “Not_active”. Besides, in series [7], the 50% inhibitory concentration (IC50) at 72 h is 84.7 µM. The remaining at 32 min, 20 µM in series [8] was 68.2%; in [10], 18.4%.
For `CSc1ccc(C(=O)Nc2ccc3c(c2)B(O)OC3(C)C)cc1`, the viability at up to 125 µM in series [1] is above 50%. For the same compound, the IC50 was 11.9 µM in the series on Leishmania donovani [2]; 3.6 µM in the series with Leishmania amazonensis [4]; 73.6 µM in the series with RAW264.7; above 10 µM with Leishmania donovani [11]; above 10 µM with Leishmania braziliensis [12]; above 10 µM with Leishmania donovani [13]. For the same compound, the IC50 with Leishmania braziliensis [6] was 4.4 µM; with Leishmania major, 3.9 µM; with Leishmania donovani [9] it was 15.4 µM; in the series with Leishmania amazonensis [16], above 10 µM. The compound further displayed an IC25 in series [3] above 6.2 µM. For the same compound, at hERG (KCNH2), the activity at 0.5 h, 6 µM amounted to 66%. In addition, the IC50 at 72 h in series [7] and in series [15] was above 100 µM throughout. Besides, the viability at 48 h, 125 µM in [14] was 54%. Moreover, the remaining at 32 min, 20 µM was 61.3% in [8] and 8% in [10].
Consider `Cn1c([N+](=O)[O-])cnc1COc1ccc(S(C)(=N)=O)cc1` (stereo not drawn), for which the viability at up to 125 µM in series [1] is above 50%. In addition, the IC50 in the series on Leishmania donovani [2] was 12.2 µM; in the series on Leishmania amazonensis [4] it was 14.6 µM; with RAW264.7 it was above 100 µM; in the series with Leishmania braziliensis [6] it was 9.6 µM; with Leishmania major it was 2.7 µM; in the series with Leishmania donovani [9], 12.3 µM. Also, the IC25 in series [3] was above 100 µM. Further, the “inhibition (INH)” value in [5] is on record as “Not_active”. The IC50 at 72 h in [7] is above 100 µM. In addition, the remaining at 32 min, 20 µM in series [8] and in series [10] was 100% each time.
Regarding `C[S+]([O-])c1ccc(C(=O)Nc2ccc3c(c2)B(O)OC3(C)C)cc1` (stereo not drawn), the viability at up to 125 µM in series [1] was above 50%. Moreover, the IC50 was above 16.8 µM in the series on Leishmania donovani [2]; above 20 µM in the series with Leishmania amazonensis [4]; above 100 µM with RAW264.7; above 20 µM in the series on Leishmania braziliensis [6]; above 20 µM with Leishmania major; above 20 µM in the series on Leishmania donovani [9]. In series [3], the IC25 amounted to 25.7 µM. The “inhibition (INH)” value in series [5] is “Not_active”. For the same compound, the IC50 at 72 h in series [7] is above 100 µM. Also, in series [14], the viability at 48 h, 125 µM is 54.2%. Besides, the remaining at 32 min, 20 µM in [8] was 100%; in [10], 95.2%.
In the case of `CSc1ccc(OC[C@H]2Cn3cc([N+](=O)[O-])nc3O2)cc1`, in series [1], the viability at up to 125 µM was above 50%. In addition, the IC50 is 1.1 µM in the series with Leishmania donovani [2]; 1.9 µM in the series on Leishmania amazonensis [4]; above 95.3 µM in the series on RAW264.7; 0.4 µM with Leishmania donovani [11]; 1 µM in the series on Leishmania braziliensis [12]; 0.6 µM with Leishmania donovani [13]. The IC50 was 1.4 µM in the series with Leishmania braziliensis [6], 5.7 µM with Leishmania major, 0.4 µM with Leishmania donovani [9] and 0.7 µM in the series on Leishmania amazonensis [16]. Also, the IC25 in [3] stood at 3.1 µM. The selectivity ratio in [17] is above 143. Moreover, the activity at 0.5 h, 6 µM at hERG (KCNH2) is 46%. Besides, the IC50 at 72 h was above 100 µM in series [7] and above 86 µM in [15]. In addition, the remaining at 32 min, 20 µM came to 92.1% in series [8] and 64.7% in series [10].
